Test results taken from ChEMBL document CHEMBL3097989, “Antimicrobial activity of de novo designed cationic peptides against multi-resistant clinical isolates” (Eur J Med Chem, 2014).

Assays:
Format in all cases: functional
[1] = system: Klebsiella pneumoniae; assay: Antibacterial activity against Klebsiella pneumoniae M9491 clinical isolate expressing blaMOX gene by microdilution test
Outline: (§1)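 MIC by standard broth microdilution following CLSI recommendations, in Mueller Hinton broth supplemented with Ca²⁺ (20-25mg/L) and Mg²⁺ (10-12.5mg/L); peptides tested against a panel of multi-resistant clinical isolates plus ATCC reference strains.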

[2] = system: Klebsiella pneumoniae; assay: Antibacterial activity against Klebsiella pneumoniae M9140 clinical isolate expressing blaCIT gene by microdilution test; outline: as §1
[3] = system: Klebsiella pneumoniae; assay: Antibacterial activity against Klebsiella pneumoniae PFAV3 by microdilution test; outline: as §1
[4] = system: Acinetobacter sp.; assay: Antibacterial activity against Acinetobacter sp. M7978 clinical isolate expressing blaIMP-1 gene by microdilution test; outline: as §1
[5] = system: Acinetobacter sp.; assay: Antibacterial activity against Acinetobacter sp. M5949 clinical isolate expressing blaOXA-23 and blaOXA-GVI gene by microdilution test; outline: as §1
[6] = system: Acinetobacter sp.; assay: Antibacterial activity against Acinetobacter sp. M5277 clinical isolate expressing blaPER gene by microdilution test; outline: as §1
[7] = system: Acinetobacter sp.; assay: Antibacterial activity against Acinetobacter sp. PFAV1 clinical isolate expressing blaOXA-51, blaOXA-58 and blaPER gene by microdilution test; outline: as §1
[8] = system: Acinetobacter sp.; assay: Antibacterial activity against Acinetobacter sp. M7489 clinical isolate expressing blaOXA-51 and blaTEM gene by microdilution test; outline: as §1
[9] = system: Acinetobacter sp.; assay: Antibacterial activity against Acinetobacter sp. M5179 clinical isolate expressing blaOXA-51 gene by microdilution test; outline: as §1
[10] = system: Acinetobacter sp.; assay: Antibacterial activity against Acinetobacter sp. M5282 clinical isolate expressing blaOXA-51 gene by microdilution test; outline: as §1
[11] = system: Acinetobacter sp.; assay: Antibacterial activity against Acinetobacter sp. M9665 clinical isolate expressing blaOXA-51 gene by microdilution test; outline: as §1
[12] = system: Pseudomonas aeruginosa; assay: Antibacterial activity against Pseudomonas aeruginosa M7712 clinical isolate expressing blaSPM gene by microdilution test
Outline: (§2)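 MIC by standard broth microdilution following CLSI recommendations, in Mueller Hinton broth supplemented with Ca²⁺ (20-25 mg/L) and Mg²⁺ (10-12.5 mg/L); ATCC reference strains included in the panel.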

[13] = system: Pseudomonas aeruginosa; assay: Antibacterial activity against Pseudomonas aeruginosa M5200 clinical isolate expressing blaVIM and blaGES-1 gene by microdilution test; outline: as §2
[14] = system: Pseudomonas aeruginosa; assay: Antibacterial activity against Pseudomonas aeruginosa M5109 clinical isolate expressing blaVIM and blaGES-1 gene by microdilution test; outline: as §2
[15] = system: Pseudomonas aeruginosa; assay: Antibacterial activity against Pseudomonas aeruginosa M7723 clinical isolate expressing blaKPC-2 gene by microdilution test; outline: as §2
[16] = system: Pseudomonas aeruginosa; assay: Antibacterial activity against Pseudomonas aeruginosa M11005 clinical isolate expressing blaKPC-2 gene by microdilution test; outline: as §1
[17] = system: Pseudomonas aeruginosa; assay: Antibacterial activity against Pseudomonas aeruginosa M5470 by microdilution test; outline: as §2
[18] = system: Pseudomonas aeruginosa; assay: Antibacterial activity against Pseudomonas aeruginosa PCOS12 by microdilution test; outline: as §2
[19] = system: Pseudomonas aeruginosa; assay: Antibacterial activity against Pseudomonas aeruginosa ATCC 27853 by microdilution test; outline: as §1
[20] = system: Enterococcus gallinarum; assay: Antibacterial activity against Enterococcus gallinarum M2723 clinical isolate expressing vanC1 and vanA gene by microdilution test; outline: as §1
[21] = system: Enterococcus faecium; assay: Antibacterial activity against Enterococcus faecium M2304 clinical isolate expressing vanA gene by microdilution test; outline: as §1
[22] = system: Enterococcus faecium; assay: Antibacterial activity against Enterococcus faecium M2481 clinical isolate expressing vanB gene by microdilution test; outline: as §1
[23] = system: Enterococcus faecium; assay: Antibacterial activity against Enterococcus faecium M6261 by microdilution test; outline: as §1
[24] = system: Enterococcus faecium; assay: Antibacterial activity against Enterococcus faecium PZAP95 by microdilution test; outline: as §1
[25] = system: Enterococcus faecalis; assay: Antibacterial activity against Enterococcus faecalis M6383 clinical isolate expressing vanA gene by microdilution test; outline: as §1
[26] = system: Enterococcus faecalis; assay: Antibacterial activity against Enterococcus faecalis M6534 clinical isolate expressing vanB gene by microdilution test; outline: as §1
[27] = system: Enterococcus faecalis; assay: Antibacterial activity against Enterococcus faecalis M4899 clinical isolate expressing vanB gene by microdilution test; outline: as §1
[28] = system: Enterococcus faecalis; assay: Antibacterial activity against Enterococcus faecalis ATCC 51299 clinical isolate expressing vanB gene by microdilution test; outline: as §1
[29] = system: Enterococcus faecalis; assay: Antibacterial activity against Enterococcus faecalis ATCC 29212 by microdilution test; outline: as §1
[30] = system: Staphylococcus cohnii; assay: Antibacterial activity against Staphylococcus cohnii M6767 clinical isolate expressing mecA gene by microdilution test; outline: as §2
[31] = system: Staphylococcus hominis; assay: Antibacterial activity against Staphylococcus hominis M2967 clinical isolate expressing mecA gene by microdilution test; outline: as §2
[32] = system: Staphylococcus hominis; assay: Antibacterial activity against Staphylococcus hominis M2973 clinical isolate expressing mecA gene by microdilution test; outline: as §2
[33] = system: Staphylococcus haemolyticus; assay: Antibacterial activity against Staphylococcus haemolyticus M2976 clinical isolate expressing mecA gene by microdilution test; outline: as §2
[34] = system: Staphylococcus saprophyticus; assay: Antibacterial activity against Staphylococcus saprophyticus M2981 clinical isolate expressing mecA gene by microdilution test; outline: as §2
[35] = system: Staphylococcus saprophyticus; assay: Antibacterial activity against Staphylococcus saprophyticus M4070 clinical isolate expressing mecA gene by microdilution test; outline: as §2
[36] = system: Staphylococcus epidermidis; assay: Antibacterial activity against Staphylococcus epidermidis M2921 clinical isolate expressing mecA gene by microdilution test; outline: as §2
[37] = system: Staphylococcus epidermidis; assay: Antibacterial activity against Staphylococcus epidermidis M2919 clinical isolate expressing mecA gene by microdilution test; outline: as §2
[38] = system: Staphylococcus epidermidis; assay: Antibacterial activity against Staphylococcus epidermidis M2923 by microdilution test; outline: as §2
[39] = system: Staphylococcus aureus; assay: Antibacterial activity against Staphylococcus aureus M4046 clinical isolate expressing mecA gene by microdilution test; outline: as §2
[40] = system: Staphylococcus aureus; assay: Antibacterial activity against Staphylococcus aureus M2832 clinical isolate expressing mecA gene by microdilution test; outline: as §2
[41] = system: Staphylococcus aureus; assay: Antibacterial activity against Staphylococcus aureus M6794 clinical isolate expressing mecA gene by microdilution test; outline: as §2
[42] = system: Staphylococcus aureus; assay: Antibacterial activity against Staphylococcus aureus M6276 clinical isolate expressing ermA and lnuA gene by microdilution test; outline: as §2
[43] = system: Staphylococcus aureus; assay: Antibacterial activity against Staphylococcus aureus P204 clinical isolate expressing ermA gene by microdilution test; outline: as §2
[44] = system: Staphylococcus aureus; assay: Antibacterial activity against Staphylococcus aureus P28 clinical isolate expressing ermA gene by microdilution test; outline: as §2
[45] = system: Staphylococcus aureus; assay: Antibacterial activity against Staphylococcus aureus P33 clinical isolate expressing msrA gene by microdilution test; outline: as §2
[46] = system: Escherichia coli; assay: Antibacterial activity against Escherichia coli PLCA1 clinical isolate expressing blaCTX-M-2 and blaTEM-1 gene by microdilution test; outline: as §1
[47] = system: Escherichia coli; assay: Antibacterial activity against Escherichia coli PCOS15 clinical isolate expressing blaPER-2 and blaTEM-1 gene by microdilution test; outline: as §1
[48] = system: Escherichia coli; assay: Antibacterial activity against Escherichia coli PNEU23 clinical isolate expressing blaOXA-GIII and blaTEM-1 gene by microdilution test; outline: as §1
[49] = system: Escherichia coli; assay: Antibacterial activity against Escherichia coli M7859 clinical isolate expressing blaCIT gene by microdilution test; outline: as §1
[50] = system: Escherichia coli; assay: Antibacterial activity against Escherichia coli M9884 by microdilution test; outline: as §1
[51] = system: Escherichia coli; assay: Antibacterial activity against Escherichia coli ATCC 25922 by microdilution test; outline: as §1
[52] = system: Klebsiella pneumoniae; assay: Antibacterial activity against Klebsiella pneumoniae M7647 clinical isolate expressing blaVIM, blaCTX-M-2, blaTEM-1 and blaSHV-1 gene by microdilution test; outline: as §1
[53] = system: Klebsiella pneumoniae; assay: Antibacterial activity against Klebsiella pneumoniae M5825 clinical isolate expressing blaGES-3 and blaCTX-M-2 gene by microdilution test; outline: as §1

Measured: MIC90

H-WPKWWKWKRRWGRKKAKKRRG-NH2
1020 µg/mL: [1] | [2] | [3]
32 µg/mL: [20] | [22] | [23] | [24] | [39] | [40] | [41] | [44] | [45]
> 1020 µg/mL: [52] | [53]
256 µg/mL: [5] | [27] | [28]
16 µg/mL: [21] | [30] | [33] | [34] | [35] | [37] | [38] | [42]
128 µg/mL: [11] | [14] | [17] | [25] | [26] | [46] | [47] | [48] | [49] | [50] | [51]
8 µg/mL: [31] | [36]
4 µg/mL: [32]
64 µg/mL: all other assays above
